# Results as given in ChEMBL document CHEMBL1629690, “Development of hexadecyloxypropyl tenofovir (CMX157) for treatment of infection caused by wild-type and nucleoside/nucleotide-resistant HIV” (Antimicrob Agents Chemother, 2010).
# Tested on: Human immunodeficiency virus 1
# Experiment: Antiviral activity against HIV1 71361-1 harboring reverse transcriptase 65R mutant gene infected in human PBMC by ELISA
# Format: functional, organism-based
# Conditions: Human immunodeficiency virus 1, 71361-1
# In short: (§1)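 Fresh PBMCs pooled from at least two HIV- and HBV-seronegative donors, stimulated with PHA 4 μg/ml for 48–72 h and kept in rhIL-2 20 U/ml. Seeded at 5 × 10^4 cells/well and infected with RT-mutant HIV-1 clones at MOI ~0.1. Nine compound concentrations, triplicate wells, 7-day incubation. EC50 reported as mean ± SD of one to three independent experiments.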
row,SMILES,EC50 [nM]
1,C[C@H](Cn1cnc2c(N)ncnc21)OCP(=O)(O)O [TENOFOVIR ANHYDROUS],> 8000

# Tested on: Human immunodeficiency virus 1
# Experiment: Antiviral activity against HIV1 isolate 194 harboring reverse transcriptase M41L/T215Y/M184V mutant gene by phenosense assay
# Format: functional, organism-based
# Conditions: Human immunodeficiency virus 1, isolate 194
# In short: (§2)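 Recombinant-virus PhenoSense HIV assay run on a panel of 30 NRTI-resistant HIV-1 mutants and two wild-type viruses. Each virus is tested across increasing drug concentrations to give an inhibition curve and EC50. Fold change is the test recombinant EC50 divided by the EC50 of the drug-sensitive wild-type reference virus.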
row,SMILES,EC50 [nM]
1,C[C@H](Cn1cnc2c(N)ncnc21)OCP(=O)(O)O [TENOFOVIR ANHYDROUS],1000

# Tested on: Human immunodeficiency virus 1
# Experiment: Antiviral activity against HIV1 isolate 070 harboring reverse transcriptase 65R/S68G mutant gene by phenosense assay
# Format: functional, organism-based
# Conditions: Human immunodeficiency virus 1, isolate 070
# In short: as §2
row,SMILES,EC50 [nM]
1,C[C@H](Cn1cnc2c(N)ncnc21)OCP(=O)(O)O [TENOFOVIR ANHYDROUS],1300

# Tested on: Human immunodeficiency virus 1
# Experiment: Antiviral activity against HIV1 isolate 206 harboring reverse transcriptase D67N/K70R mutant gene by phenosense assay
# Format: functional, organism-based
# Conditions: Human immunodeficiency virus 1, isolate 206
# In short: (§3)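 PhenoSense HIV recombinant virus assay: patient-derived HIV-1 with major NRTI resistance mutations tested against increasing drug concentrations to give inhibition curves. EC50 is the concentration giving 50% inhibition. Fold change is the test recombinant EC50 divided by the EC50 of a drug-sensitive wild-type reference virus. Panel of 30 NRTI-resistant isolates plus two wild-type viruses.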
row,SMILES,EC50 [nM]
1,C[C@H](Cn1cnc2c(N)ncnc21)OCP(=O)(O)O [TENOFOVIR ANHYDROUS],2000

# Tested on: Human immunodeficiency virus 1
# Experiment: Antiviral activity against HIV1 isolate 174 harboring reverse transcriptase M184V mutant gene obtained as site-directed mutant of NL4-3 by phenosense assay relative to wild type
# Format: functional
# Conditions: not given
# In short: as §2
row,SMILES,fold change (FC)
1,C[C@H](Cn1cnc2c(N)ncnc21)OCP(=O)(O)O [TENOFOVIR ANHYDROUS],0.54

# Tested on: Human immunodeficiency virus 1
# Experiment: Antiviral activity against HIV1 4755-5 harboring reverse transcriptase 41L/44D/67N/69D/118I/210W/215Y/184V mutant gene infected in human PBMC by ELISA
# Format: functional, organism-based
# Conditions: Human immunodeficiency virus 1, 4755-5
# In short: as §1
row,SMILES,EC50 [nM]
1,C[C@H](Cn1cnc2c(N)ncnc21)OCP(=O)(O)O [TENOFOVIR ANHYDROUS],5400

# Tested on: Human immunodeficiency virus 1
# Experiment: Antiviral activity against HIV1 isolate 153 harboring reverse transcriptase L74V mutant gene by phenosense assay relative to wild type
# Format: functional
# Conditions: not given
# In short: as §2
row,SMILES,fold change (FC)
1,C[C@H](Cn1cnc2c(N)ncnc21)OCP(=O)(O)O [TENOFOVIR ANHYDROUS],0.62

# Tested on: Human immunodeficiency virus 1
# Experiment: Antiviral activity against HIV1 isolate 215 harboring reverse transcriptase D67N/K70E mutant gene by phenosense assay relative to wild type
# Format: functional
# Conditions: not given
# In short: as §3
row,SMILES,fold change (FC)
1,C[C@H](Cn1cnc2c(N)ncnc21)OCP(=O)(O)O [TENOFOVIR ANHYDROUS],0.96

# Tested on: Human immunodeficiency virus 1
# Experiment: Antiviral activity against HIV1 isolate 067 harboring reverse transcriptase A62V/D67G/T69SVG/V75I/T215I mutant gene by phenosense assay relative to wild type
# Format: functional
# Conditions: not given
# In short: as §2
row,SMILES,fold change (FC)
1,C[C@H](Cn1cnc2c(N)ncnc21)OCP(=O)(O)O [TENOFOVIR ANHYDROUS],22

# Tested on: Human immunodeficiency virus 1
# Experiment: Antiviral activity against HIV1 isolate 192 harboring reverse transcriptase M41L/T215Y mutant gene by phenosense assay
# Format: functional, organism-based
# Conditions: Human immunodeficiency virus 1, isolate 192
# In short: as §2
row,SMILES,EC50 [nM]
1,C[C@H](Cn1cnc2c(N)ncnc21)OCP(=O)(O)O [TENOFOVIR ANHYDROUS],1400

# Tested on: Human immunodeficiency virus 1
# Experiment: Antiviral activity against HIV1 isolate 200 harboring reverse transcriptase M41L/L210W/T215Y mutant gene by phenosense assay relative to wild type
# Format: functional
# Conditions: not given
# In short: as §2
row,SMILES,fold change (FC)
1,C[C@H](Cn1cnc2c(N)ncnc21)OCP(=O)(O)O [TENOFOVIR ANHYDROUS],2.8

# Tested on: Human immunodeficiency virus 1
# Experiment: Antiviral activity against HIV1 1617-1 harboring reverse transcriptase 69K/70G/75I/77L/116Y/151M/184V mutant gene infected in human PBMC by ELISA
# Format: functional, organism-based
# Conditions: Human immunodeficiency virus 1, 1617-1
# In short: as §1
row,SMILES,EC50 [nM]
1,C[C@H](Cn1cnc2c(N)ncnc21)OCP(=O)(O)O [TENOFOVIR ANHYDROUS],> 6500

# Tested on: Human immunodeficiency virus 1
# Experiment: Antiviral activity against HIV1 isolate 160 harboring reverse transcriptase S68G/V75(I/T)/F77L/Y115F/F116Y /Q151M mutant gene by phenosense assay relative to wild type
# Format: functional
# Conditions: not given
# In short: as §2
row,SMILES,fold change (FC)
1,C[C@H](Cn1cnc2c(N)ncnc21)OCP(=O)(O)O [TENOFOVIR ANHYDROUS],2.3

# Tested on: Human immunodeficiency virus 1
# Experiment: Antiviral activity against HIV1 7303-3 harboring reverse transcriptase 41L/44D/67N/69D/118I/210W/215Y mutant gene infected in human PBMC by ELISA
# Format: functional, organism-based
# Conditions: Human immunodeficiency virus 1, 7303-3
# In short: as §1
row,SMILES,EC50 [nM]
1,C[C@H](Cn1cnc2c(N)ncnc21)OCP(=O)(O)O [TENOFOVIR ANHYDROUS],> 8500

# Tested on: Human immunodeficiency virus 1
# Experiment: Antiviral activity against HIV1 isolate 061 harboring reverse transcriptase M41L/D67N/K70R/M184V/L210W/T215Y/K219E mutant gene by phenosense assay
# Format: functional, organism-based
# Conditions: Human immunodeficiency virus 1, isolate 061
# In short: as §2
row,SMILES,EC50 [nM]
1,C[C@H](Cn1cnc2c(N)ncnc21)OCP(=O)(O)O [TENOFOVIR ANHYDROUS],2000

# Tested on: Human immunodeficiency virus 1
# Experiment: Antiviral activity against HIV1 isolate 160 harboring reverse transcriptase S68G/V75(I/T)/F77L/Y115F/F116Y /Q151M mutant gene by phenosense assay
# Format: functional, organism-based
# Conditions: Human immunodeficiency virus 1, isolate 160
# In short: as §2
row,SMILES,EC50 [nM]
1,C[C@H](Cn1cnc2c(N)ncnc21)OCP(=O)(O)O [TENOFOVIR ANHYDROUS],1700

# Tested on: Human immunodeficiency virus 1
# Experiment: Antiviral activity against HIV1 isolate 166 harboring reverse transcriptase L74V mutant gene obtained as site-directed mutant of NL4-3 by phenosense assay
# Format: functional, organism-based
# Conditions: Human immunodeficiency virus 1, isolate 166
# In short: as §2
row,SMILES,EC50 [nM]
1,C[C@H](Cn1cnc2c(N)ncnc21)OCP(=O)(O)O [TENOFOVIR ANHYDROUS],540

# Tested on: Human immunodeficiency virus 1
# Experiment: Antiviral activity against HIV1 isolate 157 harboring reverse transcriptase L74V/M184V mutant gene by phenosense assay relative to wild type
# Format: functional
# Conditions: not given
# In short: as §2
row,SMILES,fold change (FC)
1,C[C@H](Cn1cnc2c(N)ncnc21)OCP(=O)(O)O [TENOFOVIR ANHYDROUS],0.29

# Tested on: Human immunodeficiency virus 1
# Experiment: Antiviral activity against HIV1 isolate 060 harboring reverse transcriptase M41L/D67N/K70R/L210W/T215Y/K219E mutant gene by phenosense assay relative to wild type
# Format: functional
# Conditions: not given
# In short: as §2
row,SMILES,fold change (FC)
1,C[C@H](Cn1cnc2c(N)ncnc21)OCP(=O)(O)O [TENOFOVIR ANHYDROUS],4

# Tested on: Human immunodeficiency virus 1
# Experiment: Antiviral activity against HIV1 52534-2 harboring reverse transcriptase 41L//74V/210W/215Y/184V/69SSS mutant gene infected in human PBMC by ELISA
# Format: functional, organism-based
# Conditions: Human immunodeficiency virus 1, 52534-2
# In short: as §1
row,SMILES,EC50 [nM]
1,C[C@H](Cn1cnc2c(N)ncnc21)OCP(=O)(O)O [TENOFOVIR ANHYDROUS],> 6500

# Tested on: Human immunodeficiency virus 1
# Experiment: Antiviral activity against HIV1 isolate 220 harboring reverse transcriptase K70E/M184V mutant gene by phenosense assay
# Format: functional, organism-based
# Conditions: Human immunodeficiency virus 1, isolate 220
# In short: as §3
row,SMILES,EC50 [nM]
1,C[C@H](Cn1cnc2c(N)ncnc21)OCP(=O)(O)O [TENOFOVIR ANHYDROUS],470

# Tested on: Human immunodeficiency virus 1
# Experiment: Antiviral activity against HIV1 isolate 188 harboring reverse transcriptase T215Y/M184V mutant gene by phenosense assay relative to wild type
# Format: functional
# Conditions: not given
# In short: as §2
row,SMILES,fold change (FC)
1,C[C@H](Cn1cnc2c(N)ncnc21)OCP(=O)(O)O [TENOFOVIR ANHYDROUS],0.81

# Tested on: Human immunodeficiency virus 1
# Experiment: Antiviral activity against HIV1 isolate 174 harboring reverse transcriptase M184V mutant gene obtained as site-directed mutant of NL4-3 by phenosense assay
# Format: functional, organism-based
# Conditions: Human immunodeficiency virus 1, isolate 174
# In short: as §2
row,SMILES,EC50 [nM]
1,C[C@H](Cn1cnc2c(N)ncnc21)OCP(=O)(O)O [TENOFOVIR ANHYDROUS],410

# Tested on: Human immunodeficiency virus 1
# Experiment: Antiviral activity against HIV1 isolate 185 harboring reverse transcriptase T215Y mutant gene by phenosense assay
# Format: functional, organism-based
# Conditions: Human immunodeficiency virus 1, isolate 185
# In short: as §2
row,SMILES,EC50 [nM]
1,C[C@H](Cn1cnc2c(N)ncnc21)OCP(=O)(O)O [TENOFOVIR ANHYDROUS],1800

# Tested on: Human immunodeficiency virus 1
# Experiment: Antiviral activity against HIV1 isolate 066 harboring reverse transcriptase 184V mutant gene by phenosense assay
# Format: functional, organism-based
# Conditions: Human immunodeficiency virus 1, isolate 066
# In short: as §2
row,SMILES,EC50 [nM]
1,C[C@H](Cn1cnc2c(N)ncnc21)OCP(=O)(O)O [TENOFOVIR ANHYDROUS],530

# Tested on: Human immunodeficiency virus 1
# Experiment: Antiviral activity against HIV1 isolate 058 harboring reverse transcriptase M41L/D67N/K70R/L210W/T215F/K219Q mutant gene by phenosense assay relative to wild type
# Format: functional
# Conditions: not given
# In short: as §2
row,SMILES,fold change (FC)
1,C[C@H](Cn1cnc2c(N)ncnc21)OCP(=O)(O)O [TENOFOVIR ANHYDROUS],3.5

# Tested on: Human immunodeficiency virus 1
# Experiment: Antiviral activity against HIV1 isolate 204 harboring reverse transcriptase M41L/L210W/T215Y/M184V mutant gene by phenosense assay
# Format: functional, organism-based
# Conditions: Human immunodeficiency virus 1, isolate 204
# In short: as §3
row,SMILES,EC50 [nM]
1,C[C@H](Cn1cnc2c(N)ncnc21)OCP(=O)(O)O [TENOFOVIR ANHYDROUS],790

# Tested on: Human immunodeficiency virus 1
# Experiment: Antiviral activity against HIV1 isolate 058 harboring reverse transcriptase M41L/D67N/K70R/L210W/T215F/K219Q mutant gene by phenosense assay
# Format: functional, organism-based
# Conditions: Human immunodeficiency virus 1, isolate 058
# In short: as §2
row,SMILES,EC50 [nM]
1,C[C@H](Cn1cnc2c(N)ncnc21)OCP(=O)(O)O [TENOFOVIR ANHYDROUS],2700

# Tested on: Human immunodeficiency virus 1
# Experiment: Antiviral activity against HIV1 isolate 061 harboring reverse transcriptase M41L/D67N/K70R/M184V/L210W/T215Y/K219E mutant gene by phenosense assay relative to wild type
# Format: functional
# Conditions: not given
# In short: as §2
row,SMILES,fold change (FC)
1,C[C@H](Cn1cnc2c(N)ncnc21)OCP(=O)(O)O [TENOFOVIR ANHYDROUS],2.2

# Tested on: Human immunodeficiency virus 1
# Experiment: Antiviral activity against HIV1 isolate 185 harboring reverse transcriptase T215Y mutant gene by phenosense assay relative to wild type
# Format: functional
# Conditions: not given
# In short: as §2
row,SMILES,fold change (FC)
1,C[C@H](Cn1cnc2c(N)ncnc21)OCP(=O)(O)O [TENOFOVIR ANHYDROUS],2.4

# Tested on: Human immunodeficiency virus 1
# Experiment: Antiviral activity against HIV1 isolate 166 harboring reverse transcriptase L74V mutant gene obtained as site-directed mutant of NL4-3 by phenosense assay relative to wild type
# Format: functional
# Conditions: not given
# In short: as §2
row,SMILES,fold change (FC)
1,C[C@H](Cn1cnc2c(N)ncnc21)OCP(=O)(O)O [TENOFOVIR ANHYDROUS],0.69

# Tested on: Human immunodeficiency virus 1
# Experiment: Antiviral activity against HIV1 isolate 056 expressing wild type reverse transcriptase gene by phenosense assay
# Format: functional, organism-based
# Conditions: Human immunodeficiency virus 1, isolate 056
# In short: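 In the PhenoSense recombinant virus assay, virus was tested against increasing drug concentrations. EC50 came from the inhibition curve and was compared with a drug-sensitive reference virus.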
row,SMILES,EC50 [nM]
1,C[C@H](Cn1cnc2c(N)ncnc21)OCP(=O)(O)O [TENOFOVIR ANHYDROUS],610
